Measurements as given in ChEMBL document CHEMBL1130095, “Synthesis of analogs of 2-methoxyestradiol with enhanced inhibitory effects on tubulin polymerization and cancer cell growth” (J Med Chem, 1997).

tested on: HOP-62; test: In vitro cytotoxicity value corresponding to 50% growth inhibition against HOP-62(non small cell lung) cell line.; type: functional; settings: Homo sapiens

Structure (SMILES)	GI50 [µM]
CCOc1cc2c(cc1O)C=CC1C2CC[C@@]2(C)C1CC[C@@H]2O (stereo partly drawn)	3.9
CCOc1cc2c(cc1O)/C(=N\N)C[C@@H]1[C@@H]2CC[C@]2(C)[C@@H](O)CC[C@@H]12	1.2
C[C@]12CC[C@@H]3c4cc(OCC(F)(F)F)c(O)cc4CC[C@H]3[C@@H]1CC[C@@H]2O	12
CCOc1cc2c(cc1O)CC[C@@H]1[C@@H]2CC[C@]2(C)[C@@H](O)CC[C@@H]12	0.018

tested on: Panel (Carcinoma cell lines); test: Mean graph midpoint for growth inhibition of all human cancer cell lines; type: functional; settings: not given

Structure (SMILES)	GI50 [µM]
Cc1cc2cc3c(cc2o1)CC[C@@H]1[C@@H]3CC[C@]2(C)[C@@H](O)CC[C@@H]12	14
C[C@]12CC[C@@H]3c4cc(Br)c(O)c(Br)c4CC[C@H]3[C@@H]1CC[C@@H]2O	25
CCOc1cc2c(cc1O)C=CC1C2CC[C@@]2(C)C1CC[C@@H]2O (stereo partly drawn)	3.8
CCOc1cc2c(cc1O)/C(=N\N)C[C@@H]1[C@@H]2CC[C@]2(C)[C@@H](O)CC[C@@H]12	4.2
C[C@]12CC[C@@H]3c4cc(OCC(F)(F)F)c(O)cc4CC[C@H]3[C@@H]1CC[C@@H]2O	2.6
CCOc1cc2c(cc1O)CC[C@@H]1[C@@H]2CC[C@]2(C)[C@@H](O)CC[C@@H]12	0.076

target: Tubulin (Bos taurus, UniProt Q6B856+Q862L2+Q862F3); test: Evaluated for inhibition of tubulin polymerization.; type: functional; settings: not given
Procedure, shortened: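 Electrophoretically homogeneous bovine brain tubulin at 1.2 mg/mL (12 µM), preincubated at 26 °C with varying compound concentrations, then chilled on ice before GTP was added. Assembly was followed at 26 °C by turbidity at 350 nm, and the extent was read at 20 min. IC50 was derived graphically from at least two independent assays.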

Structure (SMILES)	IC50 [µM]
Cc1cc2cc3c(cc2o1)CC[C@@H]1[C@@H]3CC[C@]2(C)[C@@H](O)CC[C@@H]12	> 40
C[C@]12CC[C@@H]3c4cc(Br)c(O)c(Br)c4CC[C@H]3[C@@H]1CC[C@@H]2O	> 40
CCOc1cc2c(cc1O)C=CC1C2CC[C@@]2(C)C1CC[C@@H]2O (stereo partly drawn)	4.4
CCOc1cc2c(cc1O)/C(=N\N)C[C@@H]1[C@@H]2CC[C@]2(C)[C@@H](O)CC[C@@H]12	4.3
C[C@]12CC[C@@H]3c4cc(OCC(F)(F)F)c(O)cc4CC[C@H]3[C@@H]1CC[C@@H]2O	1.5
CCOc1cc2c(cc1O)CC[C@@H]1[C@@H]2CC[C@]2(C)[C@@H](O)CC[C@@H]12	1.3

tested on: SF-539; test: The In vitro cytotoxicity corresponding to 50% growth inhibition against […] (central nervous system) cell line.; type: functional; settings: Homo sapiens

Structure (SMILES)	GI50 [µM]
Cc1cc2cc3c(cc2o1)CC[C@@H]1[C@@H]3CC[C@]2(C)[C@@H](O)CC[C@@H]12	14
C[C@]12CC[C@@H]3c4cc(Br)c(O)c(Br)c4CC[C@H]3[C@@H]1CC[C@@H]2O	21
CCOc1cc2c(cc1O)C=CC1C2CC[C@@]2(C)C1CC[C@@H]2O (stereo partly drawn)	2
CCOc1cc2c(cc1O)/C(=N\N)C[C@@H]1[C@@H]2CC[C@]2(C)[C@@H](O)CC[C@@H]12	2.8
C[C@]12CC[C@@H]3c4cc(OCC(F)(F)F)c(O)cc4CC[C@H]3[C@@H]1CC[C@@H]2O	1.4
CCOc1cc2c(cc1O)CC[C@@H]1[C@@H]2CC[C@]2(C)[C@@H](O)CC[C@@H]12	0.014

tested on: DU-145; test: The In vitro cytotoxicity value corresponding to 50% growth inhibition against DU-145 (prostate) cell line.; type: functional; settings: Homo sapiens

Structure (SMILES)	GI50 [µM]
Cc1cc2cc3c(cc2o1)CC[C@@H]1[C@@H]3CC[C@]2(C)[C@@H](O)CC[C@@H]12	17
C[C@]12CC[C@@H]3c4cc(Br)c(O)c(Br)c4CC[C@H]3[C@@H]1CC[C@@H]2O	40
CCOc1cc2c(cc1O)C=CC1C2CC[C@@]2(C)C1CC[C@@H]2O (stereo partly drawn)	2.1
CCOc1cc2c(cc1O)/C(=N\N)C[C@@H]1[C@@H]2CC[C@]2(C)[C@@H](O)CC[C@@H]12	17
C[C@]12CC[C@@H]3c4cc(OCC(F)(F)F)c(O)cc4CC[C@H]3[C@@H]1CC[C@@H]2O	7
CCOc1cc2c(cc1O)CC[C@@H]1[C@@H]2CC[C@]2(C)[C@@H](O)CC[C@@H]12	0.065

target: Tubulin beta chain (Bos taurus) (UniProt Q6B856); test: Evaluated for % inhibition of colchicine binding to tubulin.; design: concentration or dose not given beside the values; settings: concentration not given here
Sequence (Q6B856 whole entry): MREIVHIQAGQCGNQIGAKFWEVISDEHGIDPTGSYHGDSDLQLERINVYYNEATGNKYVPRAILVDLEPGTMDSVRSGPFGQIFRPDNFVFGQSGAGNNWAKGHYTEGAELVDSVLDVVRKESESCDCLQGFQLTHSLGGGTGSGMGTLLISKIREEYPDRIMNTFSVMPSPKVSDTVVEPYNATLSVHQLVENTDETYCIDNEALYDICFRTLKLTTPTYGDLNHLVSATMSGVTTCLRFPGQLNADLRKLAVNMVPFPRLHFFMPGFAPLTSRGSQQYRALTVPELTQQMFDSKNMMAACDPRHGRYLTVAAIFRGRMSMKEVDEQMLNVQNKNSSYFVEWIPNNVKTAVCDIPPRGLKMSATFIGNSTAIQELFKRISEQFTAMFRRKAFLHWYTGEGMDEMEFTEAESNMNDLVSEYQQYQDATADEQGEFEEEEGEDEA
Procedure, shortened: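 Mixtures held 1.0 µM bovine brain tubulin (0.1 mg/mL), 5.0 µM [³H]colchicine and 50 µM inhibitor, incubated 10 min at 37 °C. Bound-colchicine inhibition is given as percent, from triplicate samples in each experiment.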

Structure (SMILES)	inhibition [%]
CCOc1cc2c(cc1O)C=CC1C2CC[C@@]2(C)C1CC[C@@H]2O (stereo partly drawn)	8.6
CCOc1cc2c(cc1O)/C(=N\N)C[C@@H]1[C@@H]2CC[C@]2(C)[C@@H](O)CC[C@@H]12	9.6
C[C@]12CC[C@@H]3c4cc(OCC(F)(F)F)c(O)cc4CC[C@H]3[C@@H]1CC[C@@H]2O	11
CCOc1cc2c(cc1O)CC[C@@H]1[C@@H]2CC[C@]2(C)[C@@H](O)CC[C@@H]12	51

tested on: MDA-MB-435; test: In vitro cytotoxicity value corresponding to 50% growth inhibition against MDA-MB-435 (breast) cell line.; type: functional; settings: Homo sapiens

Structure (SMILES)	GI50 [µM]
Cc1cc2cc3c(cc2o1)CC[C@@H]1[C@@H]3CC[C@]2(C)[C@@H](O)CC[C@@H]12	23
C[C@]12CC[C@@H]3c4cc(Br)c(O)c(Br)c4CC[C@H]3[C@@H]1CC[C@@H]2O	27
CCOc1cc2c(cc1O)C=CC1C2CC[C@@]2(C)C1CC[C@@H]2O (stereo partly drawn)	0.34
CCOc1cc2c(cc1O)/C(=N\N)C[C@@H]1[C@@H]2CC[C@]2(C)[C@@H](O)CC[C@@H]12	6.5
C[C@]12CC[C@@H]3c4cc(OCC(F)(F)F)c(O)cc4CC[C@H]3[C@@H]1CC[C@@H]2O	0.28
CCOc1cc2c(cc1O)CC[C@@H]1[C@@H]2CC[C@]2(C)[C@@H](O)CC[C@@H]12	< 0.01

tested on: OVCAR-3; test: In vitro cytotoxicity value corresponding to 50% growth inhibition against OVCAR-3 (ovarian) cell line.; type: functional; settings: Homo sapiens

Structure (SMILES)	GI50 [µM]
Cc1cc2cc3c(cc2o1)CC[C@@H]1[C@@H]3CC[C@]2(C)[C@@H](O)CC[C@@H]12	18
C[C@]12CC[C@@H]3c4cc(Br)c(O)c(Br)c4CC[C@H]3[C@@H]1CC[C@@H]2O	17
CCOc1cc2c(cc1O)C=CC1C2CC[C@@]2(C)C1CC[C@@H]2O (stereo partly drawn)	1.9
CCOc1cc2c(cc1O)/C(=N\N)C[C@@H]1[C@@H]2CC[C@]2(C)[C@@H](O)CC[C@@H]12	5.4
C[C@]12CC[C@@H]3c4cc(OCC(F)(F)F)c(O)cc4CC[C@H]3[C@@H]1CC[C@@H]2O	0.46
CCOc1cc2c(cc1O)CC[C@@H]1[C@@H]2CC[C@]2(C)[C@@H](O)CC[C@@H]12	0.016

tested on: SN12C; test: In vitro cytotoxicity value corresponding to 50% growth inhibition against SN12C (renal) cell line.; type: functional; settings: Homo sapiens

Structure (SMILES)	GI50 [µM]
Cc1cc2cc3c(cc2o1)CC[C@@H]1[C@@H]3CC[C@]2(C)[C@@H](O)CC[C@@H]12	16
C[C@]12CC[C@@H]3c4cc(Br)c(O)c(Br)c4CC[C@H]3[C@@H]1CC[C@@H]2O	28
CCOc1cc2c(cc1O)C=CC1C2CC[C@@]2(C)C1CC[C@@H]2O (stereo partly drawn)	4.6
CCOc1cc2c(cc1O)/C(=N\N)C[C@@H]1[C@@H]2CC[C@]2(C)[C@@H](O)CC[C@@H]12	17
C[C@]12CC[C@@H]3c4cc(OCC(F)(F)F)c(O)cc4CC[C@H]3[C@@H]1CC[C@@H]2O	4.5
CCOc1cc2c(cc1O)CC[C@@H]1[C@@H]2CC[C@]2(C)[C@@H](O)CC[C@@H]12	0.039

tested on: UACC-62; test: In vitro cytotoxicity value corresponding to 50% growth inhibition against UACC-62(melanoma) cell line.; type: functional; settings: Homo sapiens

Structure (SMILES)	GI50 [µM]
Cc1cc2cc3c(cc2o1)CC[C@@H]1[C@@H]3CC[C@]2(C)[C@@H](O)CC[C@@H]12	16
C[C@]12CC[C@@H]3c4cc(Br)c(O)c(Br)c4CC[C@H]3[C@@H]1CC[C@@H]2O	17
CCOc1cc2c(cc1O)C=CC1C2CC[C@@]2(C)C1CC[C@@H]2O (stereo partly drawn)	4.8
CCOc1cc2c(cc1O)/C(=N\N)C[C@@H]1[C@@H]2CC[C@]2(C)[C@@H](O)CC[C@@H]12	0.88
C[C@]12CC[C@@H]3c4cc(OCC(F)(F)F)c(O)cc4CC[C@H]3[C@@H]1CC[C@@H]2O	2.3
CCOc1cc2c(cc1O)CC[C@@H]1[C@@H]2CC[C@]2(C)[C@@H](O)CC[C@@H]12	0.016

tested on: HCT-116; test: The In vitro cytotoxicity value is the concentration of the compound corresponding to 50% growth inhibition againstHCT-116 (colon) cell line.; type: functional; settings: Homo sapiens

Structure (SMILES)	GI50 [µM]
C[C@]12CC[C@@H]3c4cc(Br)c(O)c(Br)c4CC[C@H]3[C@@H]1CC[C@@H]2O	20

tested on: HOP-62; test: The In vitro cytotoxicity value is the concentration corresponding to 50% growth inhibition against HOP-62 (non small cell lung) cell line.; type: functional; settings: Homo sapiens

Structure (SMILES)	GI50 [µM]
Cc1cc2cc3c(cc2o1)CC[C@@H]1[C@@H]3CC[C@]2(C)[C@@H](O)CC[C@@H]12	19

tested on: HCT-116; test: In vitro cytotoxicity value corresponding to 50% growth inhibition against HCT116 (colon) cell line.; type: functional; settings: Homo sapiens

Structure (SMILES)	GI50 [µM]
Cc1cc2cc3c(cc2o1)CC[C@@H]1[C@@H]3CC[C@]2(C)[C@@H](O)CC[C@@H]12	0.51
CCOc1cc2c(cc1O)C=CC1C2CC[C@@]2(C)C1CC[C@@H]2O (stereo partly drawn)	1.1
CCOc1cc2c(cc1O)/C(=N\N)C[C@@H]1[C@@H]2CC[C@]2(C)[C@@H](O)CC[C@@H]12	2.1
C[C@]12CC[C@@H]3c4cc(OCC(F)(F)F)c(O)cc4CC[C@H]3[C@@H]1CC[C@@H]2O	3.2
CCOc1cc2c(cc1O)CC[C@@H]1[C@@H]2CC[C@]2(C)[C@@H](O)CC[C@@H]12	0.026
